In paper PMC4872822 (Journal of medicinal chemistry, 2015):
Values belong to the compound of their own block, whether it stands above or below them.

What was measured:
h-15-LOX-1 = biological target: T1, h-15-LOX-1 (Homo sapiens, UniProt P16050); assay: Human 15-LOX-1 screening UV assay; type: biochemical; conditions: for h-15-LOX-1 inhibition (result in words): SAR comparison, Figure 3, up to 50 μM
T1 sequence (P16050 1-662): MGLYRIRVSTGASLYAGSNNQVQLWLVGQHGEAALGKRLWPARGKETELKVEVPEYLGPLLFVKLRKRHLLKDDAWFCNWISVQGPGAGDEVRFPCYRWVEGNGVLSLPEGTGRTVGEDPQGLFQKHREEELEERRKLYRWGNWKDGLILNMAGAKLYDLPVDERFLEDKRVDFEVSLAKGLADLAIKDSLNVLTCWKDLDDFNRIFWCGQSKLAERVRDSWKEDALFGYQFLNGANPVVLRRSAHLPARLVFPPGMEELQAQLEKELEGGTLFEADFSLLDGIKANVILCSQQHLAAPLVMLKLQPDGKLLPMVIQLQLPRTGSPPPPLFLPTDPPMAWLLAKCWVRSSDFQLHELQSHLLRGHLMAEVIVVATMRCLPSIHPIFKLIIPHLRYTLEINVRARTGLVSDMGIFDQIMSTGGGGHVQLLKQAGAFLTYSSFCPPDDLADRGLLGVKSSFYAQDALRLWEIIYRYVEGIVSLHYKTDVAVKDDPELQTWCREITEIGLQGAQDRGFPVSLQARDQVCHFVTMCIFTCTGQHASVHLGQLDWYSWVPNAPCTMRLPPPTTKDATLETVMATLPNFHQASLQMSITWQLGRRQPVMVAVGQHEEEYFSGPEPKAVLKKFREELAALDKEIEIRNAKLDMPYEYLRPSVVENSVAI

[1] = system: precision-cut lung slices (PCLS); conditions: LDH release, 1-500 nM with 10 μM linoleic acid for 20 h
[2] = system: interleukin expression in precision-cut lung slices (PCLS); assay: Gene expression by RT-qPCR in LPS/IFNγ-stimulated precision-cut lung slices; type: cell-based, mouse; conditions: 20 h with 10 μM linoleic acid, LPS/IFNγ last 4 h
[3] = system: interleukin expression in RAW 264.7 cells; assay: Gene expression by RT-qPCR in LPS/IFNγ-stimulated RAW 264.7 cells; type: cell-based, murine; conditions: RAW 264.7, 20 h with 10 μM linoleic acid, LPS/IFNγ last 4 h
Method in brief: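 Murine macrophages (passage 7–16) in DMEM-GlutaMAX with 10% heat-inactivated FBS, extra 2 mM GlutaMAX and penicillin/streptomycin at 37 °C, 5% CO2, seeded at 20,000 cells/cm2 one day before. Test compound 1–500 nM (final) with 10 μM linoleic acid for 20 h; 10 ng/ml LPS and IFNγ for the last 4 h. Cells were DPBS-washed and total RNA isolated for RT-qPCR. Results are fold change versus the LPS/IFNγ/linoleic acid control.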

interleukin-12 (IL-12) = conditions: after stimulation with LPS; cited from earlier work

inhibition at 50 µM (h-15-LOX-1; read-out: inhibition of the enzyme activity at 50 μM): < 50%
Structure (SMILES): CCOC(=O)c1c(C=O)c2ccc(Cl)cc2n1C [Compound 3, Ethyl 6-chloro-3-formyl-1-methyl-1H-indole-2-carboxylate]

h-15-LOX-1 inhibition (result in words) (h-15-LOX-1): inactive
Structure (SMILES): O=Cc1c(Cl)[nH]c2cc(Cl)ccc12 [Compound 4]

h-15-LOX-1 inhibition (result in words) (h-15-LOX-1): inactive
Structure (SMILES): O=Cc1c[nH]c2cc(Cl)ccc12 [Compound 5]

h-15-LOX-1 inhibition (result in words) (h-15-LOX-1): inactive
Structure (SMILES): O=Cc1c(C(=O)O)[nH]c2cc(Cl)ccc12 [Compound 7, 6-chloro-3-formyl-1H-indole-2-carboxylic acid]

h-15-LOX-1 inhibition (result in words) (h-15-LOX-1): inactive
Structure (SMILES): CC(C)(C)OC(=O)c1cc2ccc(Cl)cc2[nH]1 [Compound 8, tert-butyl 6-chloro-1H-indole-2-carboxylate]

Structure (SMILES): CCOC(=O)c1[nH]c2cc(Cl)ccc2c1C(=O)C[C@@H](C)CCCC(C)C [Compound 14d, (S)-ethyl 6-chloro-3-(3,7-dimethyloctanoyl)-1H-indole-2-carboxylate]
concentration not affecting PCLS viability [1]: ≤ 500 nM
IL-1β gene expression [2]: small but significant downregulation
IL-6 gene expression [2]: small but significant downregulation
IL-10 gene expression [2]: upregulated
IL-12 gene expression [2]: remained unchanged
IL-1β gene expression [3]: did not change
IL-6 gene expression [3]: did not change
IL-12 gene expression [3]: did not change

Structure (SMILES): c1ccc2c(c1)SCc1c-2[nH]c2ccccc12 [PD-146176]
effect on interleukin-12 (IL-12) (interleukin-12 (IL-12)): downregulation of interleukin-12 (IL-12)
